Publication PMC2841442 (Journal of Medicinal Chemistry, 2010)

Key:
[1] = biological target: T1, NRP1 (PAE/NRP1 cells) (Homo sapiens, UniProt O14786); test: Inhibition of 125I-VEGF-A165 binding to PAE/NRP1 cells; details: 100 μM compound; 0.1 nM 125I-VEGF-A165; mean ± SEM, three experiments
Outline: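 Porcine aortic endothelial cells stably expressing NRP1 (Ham's F12, 10% FBS, hygromycin B) were grown to confluence. They received test compound (0.1−100 μM), then 0.1 nM 125I-VEGF-A165 (1200−1800 Ci/mmol). Nonspecific binding was taken with 100-fold excess unlabeled VEGF. IC50 was fitted from competition curves for compounds giving >70% inhibition at 100 μM. Three independent experiments in triplicate, mean ± SEM.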

[2] = system: HUVECs; test: VEGF-induced HUVEC migration; type: cell-based, human; details: 100 μM; VEGF 25 ng/mL; 4 h
Outline: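 HUVECs were pretreated 30 min with test compound or DMSO, then 1.5 × 10^5 cells in EBM/0.1% BSA were loaded into collagen I-coated transwell inserts (8 μm pores). Bottom wells held VEGF at 25 ng/mL, or medium control. Plates ran 4 h at 37 °C. Migrated underside cells were stained and counted in four fields at ×100. Three independent experiments in duplicate, mean ± SEM.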

[3] = system: A549 cells; test: A549 cell viability; type: cell-based, human
Outline: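 A549 cells kept in RPMI 1640 with L-glutamine, seeded at 4 × 10^3 cells/well in serum-free medium with graded 5-FU or paclitaxel, with or without test compound at 100 μM. After 44 h, XTT was added for a further 4 h (48 h total). Formazan was read at 490 nm against 595 nm reference. Three independent experiments in triplicate, mean ± SEM.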

[4] = biological target: T1, NRP1 (PAE/NRP1 cells); details: read-out: IC50, 125I-VEGF-A binding to PAE/NRP1 and tumor cells; cited from earlier work

T1 sequence (O14786 22-923): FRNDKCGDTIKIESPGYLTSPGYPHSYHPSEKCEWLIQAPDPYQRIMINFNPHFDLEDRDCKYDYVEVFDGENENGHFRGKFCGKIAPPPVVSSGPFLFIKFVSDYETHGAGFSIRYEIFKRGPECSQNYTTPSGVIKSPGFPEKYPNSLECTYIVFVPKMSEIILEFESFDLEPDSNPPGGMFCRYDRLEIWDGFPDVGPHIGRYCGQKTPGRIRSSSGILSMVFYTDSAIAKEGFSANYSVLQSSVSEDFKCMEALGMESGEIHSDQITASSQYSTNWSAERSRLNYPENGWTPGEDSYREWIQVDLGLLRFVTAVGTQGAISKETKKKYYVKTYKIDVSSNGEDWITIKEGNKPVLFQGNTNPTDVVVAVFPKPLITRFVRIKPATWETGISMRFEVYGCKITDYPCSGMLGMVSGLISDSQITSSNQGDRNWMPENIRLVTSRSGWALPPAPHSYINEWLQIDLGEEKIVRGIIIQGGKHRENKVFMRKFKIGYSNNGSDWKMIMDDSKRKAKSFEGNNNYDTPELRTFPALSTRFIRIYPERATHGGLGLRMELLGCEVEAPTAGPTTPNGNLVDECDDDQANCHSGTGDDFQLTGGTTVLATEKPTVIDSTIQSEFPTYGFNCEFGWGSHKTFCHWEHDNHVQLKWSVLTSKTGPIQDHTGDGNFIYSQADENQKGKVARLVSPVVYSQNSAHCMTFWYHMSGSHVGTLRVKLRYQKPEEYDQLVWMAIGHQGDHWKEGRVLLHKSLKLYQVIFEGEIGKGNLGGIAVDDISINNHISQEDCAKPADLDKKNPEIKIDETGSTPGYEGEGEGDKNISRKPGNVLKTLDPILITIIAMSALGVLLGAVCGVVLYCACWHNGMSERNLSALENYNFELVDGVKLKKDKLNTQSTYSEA

Row | Compound | inhibition of 125I-VEGF binding to PAE/NRP1 cells at 100 μM [1] | also measured
1 | H-KPAK-OH [Compound 23] | 22 ± 1.2% | –
2 | H-KPAr-OH [Compound 22] | 22 ± 9.5% | –
3 | N=C(N)NCCC[C@H](NC(=O)c1sccc1NS(=O)(=O)c1cccc2nsnc12)C(=O)O [Compound 2, (S)-2-(3-(Benzo[c][1,2,5]thiadiazole-4-sulfonamido)thiophene-2-carboxamido)-5-guanidinopentanoic Acid] | – | VEGF-A induced migration of HUVECs [2]: significantly reduced; A549 cell viability ([3]; 48 h incubation): significant reduction; enhancement of the cytotoxic effect of 5-fluorouracil ([3]; A549 cells, 100 μM 2): ~10 fold; enhancement of the cytotoxic effect of paclitaxel ([3]; A549 cells, 100 μM 2): approximately 4 fold
4 | H-KPAQ-OH [Compound 24] | 19 ± 7.6% | –
5 | H-kPAR-OH [Compound 18] | 51 ± 7.9% | –
6 | 1: bicyclic peptide corresponding to the C-terminal 28 amino acids of VEGF-A165 [Compound 1] | – | IC50 [4]: 2 to 3 µM
7 | H-KPaR-OH [Compound 19] | 36 ± 5.1% | –
